Results as given in publication PMC3729426 (Chemistry (Weinheim an der Bergstrasse, Germany), 2012).
Ends that are not written are not given here. Lumi4(Tb) = Lumi4(Tb) terbium luminescent complex

Key:
MDCKII cells [1] = format: cell-based, canine; conditions: summary of microscopic observations at higher concentrations
Method in brief: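 MDCKII cells were incubated 30 min at 37 °C in DMEM with FBS, or serum-free, with Tb3+ complex–peptide conjugates at 5, 20 or 60 μM. In one condition, 5 μM conjugate was combined with 30 μM unconjugated Arg9. Live cells were imaged by time-gated luminescence microscopy (10 μs delay, λex 365 nm, λem 540 ± 10 nm) to score punctate versus diffuse cytoplasmic/nuclear distribution.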

MDCKII cells [2] = system: MDCKII cells

Substance	mechanism of delivery mediated by the CPP (MDCKII cells [1])	intracellular disulfide reduction observed microscopically (MDCKII cells [2])	fluorescein signal distribution immediately after washing (MDCKII cells [2]; MDCKII cells, 17 (10 μM), serum-free medium, 10 min, 37 °C, continuous wave fluorescence)	fluorescein signal distribution 2 h post-wash (MDCKII cells [2]; MDCKII cells, 17 (10 μM), serum-free medium, 10 min, imaged 2 h post-wash)	Tb3+-to-fluorescein LRET emission ratio (520 nm/540 nm), 2 h post-wash versus immediate (MDCKII cells [2]; MDCKII cells, nuclear region, 17 (10 μM), 4 separate experiments)
17: cysteine amide-linked heterodimer of Lumi4 and TEGTMP coupled via a disulfide bond to the peptide Cys-TAT(47–57)-Lys(FAM) [compound 17]	non-endocytic, cytoplasmic delivery	its disulfide bond is reduced in the cytoplasm and nucleus	primarily diffuse throughout the cytoplasm and nucleus	punctate staining pattern predominant	significantly reduced
3: an N-terminal fusion of Lumi4(Tb) to Tat (49–57) ({Lumi4(Tb)}-RKKRRQRRR; UniProt P04608 49-57, looked up, fragment) [compound 3]	non-endocytic, cytoplasmic delivery				
